Reference: paper PMC11871391 (Journal of Diabetes Investigation, 2024)

How the values were obtained:
individuals with T1D = conditions: trials with degludec in T1D; cited from earlier work
[1] = test system: Japanese individuals with type 1 diabetes; experiment: Safety evaluation during treatment periods; format: in vivo, human; conditions: Japanese T1D; for rate of nocturnal Level 2 hypoglycemia / rate of overall Level 2 hypoglycemia (plasma glucose <3.0 mmol/L): glucose clamps excluded; for rate of overall Level 2 hypoglycemia (plasma glucose <3.0 mmol/L): from SMPG
In short: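 Randomized crossover in Japanese adults with T1D: once-weekly test insulin for 8 weeks and once-daily glargine U100 for 14 days, both with bolus aspart. Safety covered AEs, vital signs, ECG, physical exam and laboratory tests, with clinically significant findings recorded as AEs. Hypoglycemia (Level 2, <3.0 mmol/L; Level 3, severe) and hyperglycemia (>16.7 mmol/L) were identified from SMPG. Events were expressed per patient-year of exposure and summarized descriptively.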

insulin receptor = conditions: cited from earlier work
[2] = White individuals; cited from earlier work
[3] = test system: Japanese individuals with type 1 diabetes; format: in vivo, human; conditions: weekly dosing interval at steady state, Japanese T1D
In short: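 Steady-state clamps (target 6.7 mmol/L) ran 24–48 h and 150–168 h after the final weekly dose. Before the clamp, glucose had to stay within ±20% from 60 to 30 min prior, within ±10% in the last 30 min, and fluctuate ≤0.3 mmol/L in the final 10 min. GIR was Loess-smoothed (factor 0.25). A per-participant PK/PD model simulated the daily effect across the full week.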

[4] = format: in vivo, human; conditions: weekly dosing interval at steady state, Japanese T1D
In short: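 Japanese adults (20–64 y) with T1D got subcutaneous thigh doses once weekly around 20:00 for 8 weeks. The constant weekly dose was seven times the run-in daily glargine U100 dose, with glargine top-up in weeks 1–2. Blood was sampled from the first dose to 35 days after the last. Total serum drug (albumin-bound plus unbound) was measured by validated specific immunoassay. AUC was by linear trapezoid over 0–168 h; t½ was log(2)/λz by linear regression.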

Substance | rate of clinically significant or severe hypoglycemia previously reported (individuals with T1D) | rate of hyperglycemia (plasma glucose >16.7 mmol/L) [1] | severe (Level 3) hypoglycemic episodes [1] | rate of nocturnal Level 2 hypoglycemia [1] | rate of overall Level 2 hypoglycemia (plasma glucose <3.0 mmol/L) [1] | affinity for the insulin receptor (insulin receptor) | half-life [2] | day of maximum glucose-lowering effect [3] | day of maximum exposure [4]
insulin degludec | 42.5–88.3 episodes per PYE |  |  |  |  |  |  |  | 
insulin glargine U100 [reference compound] |  | 36.5 episodes per PYE | no severe (Level 3) hypoglycemic episodes | 9.4 episodes per PYE | 30.6 episodes per PYE |  |  |  | 
insulin icodec |  | 33.6 episodes per PYE | no severe (Level 3) hypoglycemic episodes | 7.8 episodes per PYE | 37.3 episodes per PYE | low affinity | approximately 1 week | Day 2 | Day 1
